In brackets after ≈: the same amount, converted by molar mass.
Assays:
Bacillus subtilis = assay: Antibacterial activity against Bacillus subtilis ATCC 6633 after 24 hrs by MTT assay; format: functional; conditions: ATCC 6633, 24 h
How it was run: (§1)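 MICs by broth microdilution in Mueller-Hinton medium. Compounds were taken from a 100 μg/mL DMSO stock into sterile medium and serially diluted. Inoculum about 10⁵ cfu/mL, incubated 37 °C for 24 h, and MIC read visually. MTT (2 mg/mL in PBS pH 7.4) was then added for 4–5 h at room temperature, dye extracted with acidified isopropanol for 12 h, OD read at 550 nm.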

Staphylococcus aureus = assay: Antibacterial activity against Staphylococcus aureus ATCC 6538 after 24 hrs by MTT assay; format: functional; conditions: ATCC 6538, 24 h; how it was run: as §1
Pseudomonas aeruginosa = assay: Antibacterial activity against Pseudomonas aeruginosa ATCC 13525 after 24 hrs by MTT assay; format: functional; conditions: ATCC 13525, 24 h; how it was run: as §1
Escherichia coli = assay: Antibacterial activity against Escherichia coli ATCC 35218 after 24 hrs by MTT assay; format: functional; conditions: ATCC 35218, 24 h; how it was run: as §1
[1] = Toxicity in RBC assessed as hemolysis; format: cell-based; conditions: erythrocyte
[2] = Inhibition of Escherichia coli N-terminal His-tagged FabH expressed in Escherichia coli BL21(DE3) using [3H]-acetyl-CoA after 25 mins by liquid scintillation counting
How it was run: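 His-tagged E. coli FabH was expressed with IPTG induction, purified on Ni-NTA and stored in Tris pH 7.6 with DTT and glycerol. Assay in 20 mM sodium phosphate pH 7.0 with 0.5 mM DTT, 0.25 mM MgCl₂, […] ACPS-converted holo-ACP and 1 nM FabH. Started with 25 μM acetyl-CoA plus [³H]acetyl-CoA, run 25 min, stopped with TCA; pellet counted by scintillation. Inhibitors added in DMSO (final ≤2%) for IC50.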

Row | MIC (Bacillus subtilis) | MIC (Staphylococcus aureus) | MIC (Pseudomonas aeruginosa) | MIC (Escherichia coli) | IC50 [2] | Structure (SMILES) | MHC [1]
1 | 50 µg/mL (≈ 122 µM) | > 100 µg/mL | > 100 µg/mL | > 100 µg/mL | – | S=C(Nc1ccccc1)Nc1ccccc1/N=C/c1ccc(Br)cc1 | –
2 | > 100 µg/mL | > 100 µg/mL | > 100 µg/mL | > 100 µg/mL | – | S=C(Nc1ccccc1)Nc1ccccc1/N=C/c1ccc(Cl)cc1 | –
3 | > 100 µg/mL | > 100 µg/mL | > 100 µg/mL | > 100 µg/mL | – | Oc1c(Br)cc(Br)cc1/C=N/c1ccc(NC(=S)Nc2ccccc2)cc1 | –
4 | 50 µg/mL (≈ 133 µM) | 25 µg/mL (≈ 66.4 µM) | > 100 µg/mL | > 100 µg/mL | – | O=[N+]([O-])c1ccccc1/C=N/c1ccc(NC(=S)Nc2ccccc2)cc1 | –
5 | 0.39 µg/mL (≈ 0.807 µM) | 3.13 µg/mL (≈ 6.47 µM) | 3.13 µg/mL (≈ 6.47 µM) | 1.56 µg/mL (≈ 3.23 µM) | – | NC[C@H]1O[C@H](O[C@H]2[C@H](O)[C@@H](O[C@H]3O[C@H](CO)[C@@H](O)[C@H](N)[C@H]3O)[C@H](N)C[C@@H]2N)[C@H](N)[C@@H](O)[C@@H]1O [BEKANAMYCIN] | –
6 | > 100 µg/mL | > 100 µg/mL | > 100 µg/mL | > 100 µg/mL | – | Fc1ccccc1/C=N/c1ccc(NC(=S)Nc2ccccc2)cc1 | –
7 | 50 µg/mL (≈ 133 µM) | 50 µg/mL (≈ 133 µM) | 50 µg/mL (≈ 133 µM) | 25 µg/mL (≈ 66.4 µM) | – | O=[N+]([O-])c1ccc(/C=N/c2ccc(NC(=S)Nc3ccccc3)cc2)cc1 | –
8 | > 100 µg/mL | > 100 µg/mL | > 100 µg/mL | > 100 µg/mL | – | Oc1ccc(Br)cc1/C=N/c1ccccc1NC(=S)Nc1ccccc1 | –
9 | > 100 µg/mL | > 100 µg/mL | > 100 µg/mL | > 100 µg/mL | – | Oc1c(Br)cc(Br)cc1/C=N/c1ccccc1NC(=S)Nc1ccccc1 | –
10 | 25 µg/mL (≈ 72 µM) | 6.25 µg/mL (≈ 18 µM) | 6.25 µg/mL (≈ 18 µM) | 12.5 µg/mL (≈ 36 µM) | 28.7 µM | Oc1ccccc1/C=N/c1ccc(NC(=S)Nc2ccccc2)cc1 | > 10000 µg/mL
11 | 6.25 µg/mL (≈ 14.3 µM) | 3.13 µg/mL (≈ 7.15 µM) | 3.13 µg/mL (≈ 7.15 µM) | 1.56 µg/mL (≈ 3.57 µM) | 4.3 µM | S=C(Nc1ccccc1)Nc1ccc(/N=C/c2ccc(OCc3ccccc3)cc2)cc1 | > 10000 µg/mL
12 | > 100 µg/mL | > 100 µg/mL | > 100 µg/mL | > 100 µg/mL | – | COc1ccc(/C=N/c2ccccc2NC(=S)Nc2ccccc2)cc1 | –
13 | > 100 µg/mL | > 100 µg/mL | > 100 µg/mL | > 100 µg/mL | – | S=C(Nc1ccccc1)Nc1ccc(/N=C/c2cccc(Br)c2)cc1 | –
14 | 50 µg/mL (≈ 143 µM) | 25 µg/mL (≈ 71.5 µM) | 50 µg/mL (≈ 143 µM) | 50 µg/mL (≈ 143 µM) | – | Fc1ccc(/C=N/c2ccc(NC(=S)Nc3ccccc3)cc2)cc1 | –

Further lines, the molecule ahead of its results:

Row | Structure (SMILES) | MIC (Bacillus subtilis) | MIC (Staphylococcus aureus) | MIC (Pseudomonas aeruginosa) | MIC (Escherichia coli) | IC50 [2] | MHC [1]
15 | Cc1ccc(/C=N/c2ccc(NC(=S)Nc3ccccc3)cc2)cc1 | 25 µg/mL (≈ 72.4 µM) | 25 µg/mL (≈ 72.4 µM) | 25 µg/mL (≈ 72.4 µM) | 12.5 µg/mL (≈ 36.2 µM) | 25.9 µM | > 10000 µg/mL
16 | COc1cccc(/C=N/c2ccc(NC(=S)Nc3ccccc3)cc2)c1 | 25 µg/mL (≈ 69.2 µM) | 50 µg/mL (≈ 138 µM) | 25 µg/mL (≈ 69.2 µM) | 50 µg/mL (≈ 138 µM) | 48.1 µM | > 10000 µg/mL
17 | S=C(Nc1ccccc1)Nc1ccc(/N=C/c2ccc(Br)cc2)cc1 | 50 µg/mL (≈ 122 µM) | 50 µg/mL (≈ 122 µM) | 25 µg/mL (≈ 60.9 µM) | 25 µg/mL (≈ 60.9 µM) | 40.8 µM | > 10000 µg/mL
18 | Oc1ccc(Cl)cc1/C=N/c1ccc(NC(=S)Nc2ccccc2)cc1 | 12.5 µg/mL (≈ 32.7 µM) | 12.5 µg/mL (≈ 32.7 µM) | 6.25 µg/mL (≈ 16.4 µM) | 6.25 µg/mL (≈ 16.4 µM) | 12.8 µM | > 10000 µg/mL
19 | Oc1ccc(Cl)cc1/C=N/c1ccccc1NC(=S)Nc1ccccc1 | 12.5 µg/mL (≈ 32.7 µM) | 6.25 µg/mL (≈ 16.4 µM) | 3.13 µg/mL (≈ 8.2 µM) | 3.13 µg/mL (≈ 8.2 µM) | 9.5 µM | > 10000 µg/mL
20 | Oc1ccc(Br)cc1/C=N/c1ccc(NC(=S)Nc2ccccc2)cc1 | 50 µg/mL (≈ 117 µM) | 50 µg/mL (≈ 117 µM) | 25 µg/mL (≈ 58.6 µM) | 25 µg/mL (≈ 58.6 µM) | 39 µM | > 10000 µg/mL
21 | Oc1ccccc1/C=N/c1ccccc1NC(=S)Nc1ccccc1 | > 100 µg/mL | > 100 µg/mL | > 100 µg/mL | > 100 µg/mL | – | –
22 | S=C(Nc1ccccc1)Nc1ccc(/N=C/c2ccc(Cl)cc2Cl)cc1 | 12.5 µg/mL (≈ 31.2 µM) | 12.5 µg/mL (≈ 31.2 µM) | 25 µg/mL (≈ 62.4 µM) | 12.5 µg/mL (≈ 31.2 µM) | 30.4 µM | > 10000 µg/mL
23 | CC1(C)S[C@@H]2[C@H](NC(=O)Cc3ccccc3)C(=O)N2[C@H]1C(=O)O [PENICILLIN G] | 1.56 µg/mL (≈ 4.67 µM) | 6.25 µg/mL (≈ 18.7 µM) | 6.25 µg/mL (≈ 18.7 µM) | 3.13 µg/mL (≈ 9.36 µM) | – | –
24 | S=C(Nc1ccccc1)Nc1ccc(/N=C/c2ccc(Cl)cc2)cc1 | 12.5 µg/mL (≈ 34.2 µM) | 6.25 µg/mL (≈ 17.1 µM) | 3.13 µg/mL (≈ 8.55 µM) | 6.25 µg/mL (≈ 17.1 µM) | 15.6 µM | > 10000 µg/mL

Reference: ChEMBL document CHEMBL1821587, “Synthesis, antibacterial activities and molecular docking studies of Schiff bases derived from N-(2/4-benzaldehyde-amino) phenyl-N'-phenyl-thiourea” (Bioorg Med Chem, 2011)
